From article PMC8081378 (Mutagenesis, 2019)

What was measured:
Assay type in all cases: cell-based, human
Phenion®FT skin tissues [1] = assay: 3D skin comet assay; conditions: for % tail DNA vs SC + APC: three treatments over 48 h in the presence of APC
Phenion®FT skin tissues [2] = assay: cytotoxicity in the skin comet assay
How it was run: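 Full-thickness tissues were cultured at the air–liquid interface (37°C, 5% CO₂). They were treated in triplicate with test compound ± APC in acetone (16 µl/cm²), either three times (48, 24 and 3 h) or once for 3 h. Afterwards, culture medium was kept at 4°C for adenylate kinase release. About 25% of each tissue was snap-frozen, homogenised in cold DPBS, heated (105°C, 5 min) and centrifuged; ATP was measured in the supernatant with a kit. Both measures were expressed relative to solvent control (100%).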

Phenion®FT skin tissues [3] = assay: DNA adduct formation by TLC 32P-postlabelling assay
EpiDerm™ skin tissues [4] = assay: reconstructed skin micronucleus
EpiDerm™ skin tissues [5] = assay: cytotoxicity in the RSMN assay
How it was run: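 Skin tissues received test compound topically in 10 µl (16 µl/cm²) acetone, two or three times at 24 h intervals, in triplicate alongside solvent controls. Tissues were washed in DPBS, then DPBS-EDTA, and trypsinised (0.25% trypsin–0.02% EDTA, 15 min, 37°C) into single-cell suspensions. Viable cell count came from AO/DAPI staining with an automated counter, and % BN from AO staining over 500 cells/tissue. Both were expressed relative to solvent control; excessive cytotoxicity was a 55 ± 5 % reduction.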

EpiDerm™ skin tissues [6] = assay: skin comet assay in EpiDerm skin tissues; conditions: single 3 h treatment, doses ≥2 µg/cm^2, keratinocytes, data not shown

CC(=O)Nc1ccc2c(c1)Cc1ccccc1-2 [2-AAF, 2-acetylaminofluorene]
% tail DNA vs SC + APC (Phenion®FT skin tissues [1]; fibroblasts, both experiments, all doses tested): significant increase in the % tail DNA
% tail DNA vs SC + APC (Phenion®FT skin tissues [1]; keratinocytes, at 75 µg/cm^2): only statistically significant in one experiment
dose that exceeded the % ATP cytotoxicity threshold (Phenion®FT skin tissues [2]; three treatments over 48 h with APC): 75 µg/cm^2
increase of adduct levels after multiple exposures over 48 h vs 3 h treatment (Phenion®FT skin tissues [3]; multiple exposures over 48 h): > 10 fold
2-AAF-derived DNA adducts (Phenion®FT skin tissues [3]; single 3 h treatment, 50 and 150 µg/cm^2): minimal, but detectable
DNA adduct level (RAL), up to (Phenion®FT skin tissues [3]; three treatments over 48 h): ~ 10 adducts per 10^8 nucleotides
DNA adduct levels in the presence of APC (Phenion®FT skin tissues [3]; three-treatment protocol, 150 µg/cm^2, with APC): additional, but non-significant increase
DNA damage in the RSMN assay (% MN-BN) (EpiDerm™ skin tissues [4]; topical, three doses over 72 h, up to 96 µg/cm^2): did not significantly increase DNA damage
MN formation (% MN-BN) (EpiDerm™ skin tissues [4]; topical, two times over a 48-h period, doses up to 140 µg/cm^2, vs SC): did not result in a significant increase in MN formation

C[C@@]1(CO)[C@H](O)CC[C@@]2(C)[C@H]1CC[C@H]1C[C@@H]3C[C@@]12CC[C@]3(O)CO [APC, aphidicolin]
DNA damage (% tail DNA) vs SC group alone (Phenion®FT skin tissues [1]; APC alone, 5 µg/ml in medium 4 h before end of incubation): small non-significant increase in DNA damage

CC(=O)N(O)c1ccc2c(c1)Cc1ccccc1-2 [N-OH-2-AAF, N-hydroxy-2-acetylaminofluorene]
% tail DNA (Phenion®FT skin tissues [1]; single 3 h treatment, 4 µg/cm^2, keratinocytes and fibroblasts): significantly increased the % tail DNA
DNA damage (% tail DNA) in the presence of APC vs compound alone (Phenion®FT skin tissues [1]; single 3 h treatment, 1 and 4 µg/cm^2, both cell types): further amplified
dose that exceeded the cytotoxicity threshold by % BN (EpiDerm™ skin tissues [5]; two or three treatments over 48 h or 72 h): 0.8 µg/cm^2
DNA damage in the skin comet assay (EpiDerm™ skin tissues [6]): highly significant dose-dependent increase in DNA damage
DNA damage in the RSMN assay (% MN-BN) (EpiDerm™ skin tissues [4]; three treatments over 72 h, doses up to 0.8 µg/cm^2): did not cause a significant increase in DNA damage
DNA damage in the RSMN assay (% MN-BN) (EpiDerm™ skin tissues [4]; two treatments over 48 h, doses up to 0.8 µg/cm^2): did not cause a significant increase in DNA damage

ONc1ccc2c(c1)Cc1ccccc1-2 [N-OH-2-AF, N-hydroxy-2-aminofluorene]
potency in the skin comet assay compared with N-OH-2-AAF (Phenion®FT skin tissues [1]; single 3 h treatment): more potent
near maximal level of DNA damage (Phenion®FT skin tissues [1]; single 3 h treatment, 1 µg/cm^2, keratinocytes and fibroblasts): 60–80 % tail DNA
DNA damage (% tail DNA) in the presence of APC (Phenion®FT skin tissues [1]; single 3 h treatment, all three doses, both cell types): further amplified and reached near maximal levels
DNA damage (% tail DNA) (Phenion®FT skin tissues [1]; single 3 h treatment, doses of 0.25–4 µg/cm^2, keratinocytes and fibroblasts): robust, dose-responsive increase in DNA damage
cytotoxicity by % VCC (EpiDerm™ skin tissues [5]; three treatments over 72 h, highest dose 1.3 µg/cm^2): approached the cytotoxicity threshold for % VCC at the highest dose
cytotoxicity (% AK, % ATP) (Phenion®FT skin tissues [2]; single 3 h treatment in the presence of APC): absence of excessive cytotoxicity
level of DNA adducts compared with N-OH-2-AAF at the same dose (Phenion®FT skin tissues [3]; single 3 h treatment, 1 µg/cm^2): not significantly different
micronuclei in the RSMN assay (% MN-BN) (EpiDerm™ skin tissues [4]; three treatments over 72 h, at the two highest doses 0.85 and 1.3 µg/cm^2, P < 0.01): significant change in micronuclei
MN formation (% MN-BN) (EpiDerm™ skin tissues [4]; two treatments over 48 h, up to 1.3 µg/cm^2): did not significantly increase MN formation
